Reference: ChEMBL document CHEMBL3804768, “Structure-Activity Relationship Studies of Mitogen Activated Protein Kinase Interacting Kinase (MNK) 1 and 2 and BCR-ABL1 Inhibitors Targeting Chronic Myeloid Leukemic Cells” (J Med Chem, 2016)
Converted amounts (≈) assume the structure as drawn.

Key:
[1] = molecular target: Fibroblast growth factor receptor 2 (Homo sapiens, UniProt P21802); assay: Inhibition of human recombinant FGFR2 expressed in sf21 cells using Poly(Glu:Tyr) as substrate in presence of [gamma32P]ATP
Fibroblast growth factor receptor 2, sequence (P21802 whole entry): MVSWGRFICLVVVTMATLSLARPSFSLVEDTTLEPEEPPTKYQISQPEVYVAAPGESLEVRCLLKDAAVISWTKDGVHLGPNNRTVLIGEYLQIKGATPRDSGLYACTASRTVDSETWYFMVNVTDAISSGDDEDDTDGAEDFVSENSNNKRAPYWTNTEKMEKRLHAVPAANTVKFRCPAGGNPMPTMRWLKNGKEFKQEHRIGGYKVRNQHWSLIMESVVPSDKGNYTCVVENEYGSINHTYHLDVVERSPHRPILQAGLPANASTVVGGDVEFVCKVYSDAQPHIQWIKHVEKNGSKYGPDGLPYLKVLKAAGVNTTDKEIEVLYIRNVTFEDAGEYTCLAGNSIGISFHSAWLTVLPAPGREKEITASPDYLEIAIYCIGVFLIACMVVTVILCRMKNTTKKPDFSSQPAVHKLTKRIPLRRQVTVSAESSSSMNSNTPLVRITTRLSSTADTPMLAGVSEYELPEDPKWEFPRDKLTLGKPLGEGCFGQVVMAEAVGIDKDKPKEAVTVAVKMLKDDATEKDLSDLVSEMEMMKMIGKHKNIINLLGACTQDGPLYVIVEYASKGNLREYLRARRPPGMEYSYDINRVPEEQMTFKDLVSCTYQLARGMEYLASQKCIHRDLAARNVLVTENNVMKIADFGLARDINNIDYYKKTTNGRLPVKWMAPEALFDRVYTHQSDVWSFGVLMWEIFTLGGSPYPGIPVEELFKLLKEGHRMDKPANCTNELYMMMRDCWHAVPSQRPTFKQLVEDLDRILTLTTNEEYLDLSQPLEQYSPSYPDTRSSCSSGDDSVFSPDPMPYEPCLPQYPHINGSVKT

[2] = molecular target: Vascular endothelial growth factor receptor 2 (Homo sapiens, UniProt P35968); assay: Inhibition of human recombinant VEGFR2 expressed in sf21 cells using Poly(Glu:Tyr) as substrate in presence of [gamma32P]ATP
K562 [3] = assay: Antiproliferative activity against human K562 cells after 48 hrs by Cell-Titer-Glo luminescent cell viability assay; type: functional; settings: K562, 48 h
How it was run: (§1)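 Cells seeded at 5000 per well in growth medium, exposed to serial doses from 0.003 μM to 50 μM for 48 h at 37 °C, 5% CO2. Viability was read by CellTiter-Glo luminescence and GI50 taken from the dose-response curve. Dose response was run in triplicate and the curve repeated twice. K562 eIF4E-overexpressing cells were cultured in RPMI with 10% FBS.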

[4] = molecular target: Proto-oncogene tyrosine-protein kinase receptor Ret (Homo sapiens, UniProt P07949); assay: Inhibition of human recombinant RET expressed in sf21 cells using Poly(Glu:Tyr) as substrate in presence of [gamma32P]ATP
[5] = molecular target: T1, Receptor-type tyrosine-protein kinase FLT3 (Homo sapiens, UniProt P36888); assay: Inhibition of human recombinant FLT3 expressed in sf21 cells using Poly(Glu:Tyr) as substrate in presence of [gamma32P]ATP
T1 sequence (P36888 whole entry): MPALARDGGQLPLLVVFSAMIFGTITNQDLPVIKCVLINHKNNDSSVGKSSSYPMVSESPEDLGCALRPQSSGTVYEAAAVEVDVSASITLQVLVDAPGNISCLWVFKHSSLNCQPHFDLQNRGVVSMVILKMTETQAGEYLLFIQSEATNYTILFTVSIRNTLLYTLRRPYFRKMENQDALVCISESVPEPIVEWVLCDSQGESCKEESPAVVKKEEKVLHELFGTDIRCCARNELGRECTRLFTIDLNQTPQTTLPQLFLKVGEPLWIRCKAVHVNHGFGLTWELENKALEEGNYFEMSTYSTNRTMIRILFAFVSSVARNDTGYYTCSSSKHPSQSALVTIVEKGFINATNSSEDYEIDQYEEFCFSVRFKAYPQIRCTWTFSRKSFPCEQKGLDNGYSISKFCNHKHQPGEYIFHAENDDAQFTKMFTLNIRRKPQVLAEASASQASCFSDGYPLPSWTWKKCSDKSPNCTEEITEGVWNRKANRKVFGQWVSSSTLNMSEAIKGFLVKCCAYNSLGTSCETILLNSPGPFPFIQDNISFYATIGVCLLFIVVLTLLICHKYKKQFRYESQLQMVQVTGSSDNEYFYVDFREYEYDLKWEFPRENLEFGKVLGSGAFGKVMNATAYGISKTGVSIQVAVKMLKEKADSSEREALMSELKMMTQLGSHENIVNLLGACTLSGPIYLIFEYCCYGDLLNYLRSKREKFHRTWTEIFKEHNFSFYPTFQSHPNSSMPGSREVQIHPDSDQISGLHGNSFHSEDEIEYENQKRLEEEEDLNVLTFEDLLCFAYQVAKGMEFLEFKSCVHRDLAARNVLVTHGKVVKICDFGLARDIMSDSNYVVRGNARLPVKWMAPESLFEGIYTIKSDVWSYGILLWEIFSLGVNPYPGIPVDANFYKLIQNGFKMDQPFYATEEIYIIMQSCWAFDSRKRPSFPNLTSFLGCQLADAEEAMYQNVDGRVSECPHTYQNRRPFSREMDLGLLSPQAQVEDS

[6] = molecular target: T2, Mast/stem cell growth factor receptor Kit (Homo sapiens, UniProt P10721); assay: Inhibition of human recombinant c-KIT expressed in insect cells using Poly(Glu:Tyr) as substrate in presence of [gamma32P]ATP
T2 sequence (P10721 whole entry): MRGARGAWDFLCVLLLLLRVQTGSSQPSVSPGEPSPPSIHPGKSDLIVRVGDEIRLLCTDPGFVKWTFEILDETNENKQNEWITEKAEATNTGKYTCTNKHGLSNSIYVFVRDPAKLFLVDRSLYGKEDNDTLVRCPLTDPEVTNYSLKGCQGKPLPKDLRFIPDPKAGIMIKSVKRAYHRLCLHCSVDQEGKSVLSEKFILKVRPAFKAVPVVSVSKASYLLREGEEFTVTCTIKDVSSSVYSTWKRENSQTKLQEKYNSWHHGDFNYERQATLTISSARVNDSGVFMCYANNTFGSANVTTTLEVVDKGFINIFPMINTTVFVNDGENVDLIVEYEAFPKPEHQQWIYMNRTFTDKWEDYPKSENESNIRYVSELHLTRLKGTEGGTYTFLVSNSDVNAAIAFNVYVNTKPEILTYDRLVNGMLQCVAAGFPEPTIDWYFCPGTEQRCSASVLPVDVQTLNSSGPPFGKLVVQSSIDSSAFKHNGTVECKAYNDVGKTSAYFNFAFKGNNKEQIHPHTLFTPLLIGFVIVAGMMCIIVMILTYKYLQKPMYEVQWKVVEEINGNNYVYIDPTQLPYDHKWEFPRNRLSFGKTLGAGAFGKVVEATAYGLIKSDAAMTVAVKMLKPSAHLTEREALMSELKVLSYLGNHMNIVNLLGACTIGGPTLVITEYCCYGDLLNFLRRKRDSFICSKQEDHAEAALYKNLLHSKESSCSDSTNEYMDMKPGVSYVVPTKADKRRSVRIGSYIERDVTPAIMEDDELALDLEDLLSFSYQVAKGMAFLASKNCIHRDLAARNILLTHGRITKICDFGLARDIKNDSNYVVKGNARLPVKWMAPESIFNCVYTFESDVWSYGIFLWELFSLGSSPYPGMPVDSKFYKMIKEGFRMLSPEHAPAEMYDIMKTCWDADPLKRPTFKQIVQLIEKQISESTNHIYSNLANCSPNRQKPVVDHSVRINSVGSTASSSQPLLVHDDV

[7] = Thermodynamic solubility in pH 4 pION buffer at 500 uM incubated for 18 hrs by UV-spectrophotometry; type: physicochemical; settings: read-out: Therm_solubility
[8] = molecular target: MAP kinase-interacting serine/threonine-protein kinase 1/2 (Homo sapiens, UniProt Q9HBH9+Q9BUB5); assay: Inhibition of MNK1/MNK2 in human HeLa cells assessed as reduction in phosphorylation of eIF4E at Ser209 after 2 hrs by AlphaScreen SureFire assay; type: cell-based
How it was run: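 HeLa cells were grown in DMEM with 10% FBS and penicillin/streptomycin, seeded at 30,000 per well and left 24 h. They were then exposed to serially diluted compound in serum-free DMEM for 2 h at 37 °C and lysed with shaking for 20 min. Phospho-eIF4E Ser209 was read by AlphaScreen SureFire with 2 h acceptor and 2 h donor steps at room temperature. Dose response was run in triplicate.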

[9] = molecular target: T2, Mast/stem cell growth factor receptor Kit; assay: Inhibition of human recombinant c-KIT expressed in insect cells at 1 uM using Poly(Glu:Tyr) as substrate in presence of [gamma32P]ATP
[10] = Cmax in CD1 mouse at 50 mg/kg, po; type: ADME, organism-based; parameters: dose 50 mg/kg, route oral; settings: in vivo
Bcr/Abl fusion protein = Bcr/Abl fusion protein (Homo sapiens, UniProt P00519); assay: Inhibition of BCR fused full length human recombinant N-terminal His-tagged ABL (2 to 1130 residues) expressed in baculovirus expression system using FL-peptide 2 substrate preincubated for 10 mins followed by substrate addition measured after 60 mins by mobility shift assay
Bcr/Abl fusion protein, sequence (P00519 whole entry, the tested form may be a part): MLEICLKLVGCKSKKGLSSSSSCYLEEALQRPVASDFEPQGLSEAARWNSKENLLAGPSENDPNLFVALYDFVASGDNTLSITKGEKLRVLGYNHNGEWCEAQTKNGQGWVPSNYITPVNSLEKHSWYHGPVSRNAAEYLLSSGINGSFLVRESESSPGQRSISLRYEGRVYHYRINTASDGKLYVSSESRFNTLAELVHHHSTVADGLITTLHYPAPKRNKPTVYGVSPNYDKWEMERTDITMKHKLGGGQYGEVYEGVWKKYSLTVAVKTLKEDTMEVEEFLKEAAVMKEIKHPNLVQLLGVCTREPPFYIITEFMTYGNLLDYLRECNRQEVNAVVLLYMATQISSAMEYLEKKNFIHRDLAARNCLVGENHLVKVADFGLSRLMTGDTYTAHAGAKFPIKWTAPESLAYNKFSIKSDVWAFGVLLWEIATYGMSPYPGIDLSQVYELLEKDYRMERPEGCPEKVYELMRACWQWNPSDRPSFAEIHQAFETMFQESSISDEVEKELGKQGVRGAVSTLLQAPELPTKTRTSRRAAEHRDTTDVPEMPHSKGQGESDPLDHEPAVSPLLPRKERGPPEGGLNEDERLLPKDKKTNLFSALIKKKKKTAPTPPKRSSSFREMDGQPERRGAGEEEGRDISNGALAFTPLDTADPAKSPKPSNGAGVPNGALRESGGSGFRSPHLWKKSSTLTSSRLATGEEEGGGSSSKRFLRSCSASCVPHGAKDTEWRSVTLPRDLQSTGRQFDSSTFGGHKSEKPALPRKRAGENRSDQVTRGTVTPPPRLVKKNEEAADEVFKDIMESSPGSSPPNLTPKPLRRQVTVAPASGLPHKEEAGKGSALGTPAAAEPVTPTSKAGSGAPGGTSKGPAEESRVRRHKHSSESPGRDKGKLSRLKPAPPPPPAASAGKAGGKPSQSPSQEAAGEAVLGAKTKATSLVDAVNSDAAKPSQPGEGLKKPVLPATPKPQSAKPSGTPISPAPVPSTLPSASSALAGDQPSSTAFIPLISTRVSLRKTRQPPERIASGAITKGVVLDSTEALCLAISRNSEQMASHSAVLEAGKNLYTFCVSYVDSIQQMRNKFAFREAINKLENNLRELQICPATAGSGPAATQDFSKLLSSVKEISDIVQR
Bcr/Abl fusion protein, sequence (P11274 whole entry, further chain, the tested form may be a part): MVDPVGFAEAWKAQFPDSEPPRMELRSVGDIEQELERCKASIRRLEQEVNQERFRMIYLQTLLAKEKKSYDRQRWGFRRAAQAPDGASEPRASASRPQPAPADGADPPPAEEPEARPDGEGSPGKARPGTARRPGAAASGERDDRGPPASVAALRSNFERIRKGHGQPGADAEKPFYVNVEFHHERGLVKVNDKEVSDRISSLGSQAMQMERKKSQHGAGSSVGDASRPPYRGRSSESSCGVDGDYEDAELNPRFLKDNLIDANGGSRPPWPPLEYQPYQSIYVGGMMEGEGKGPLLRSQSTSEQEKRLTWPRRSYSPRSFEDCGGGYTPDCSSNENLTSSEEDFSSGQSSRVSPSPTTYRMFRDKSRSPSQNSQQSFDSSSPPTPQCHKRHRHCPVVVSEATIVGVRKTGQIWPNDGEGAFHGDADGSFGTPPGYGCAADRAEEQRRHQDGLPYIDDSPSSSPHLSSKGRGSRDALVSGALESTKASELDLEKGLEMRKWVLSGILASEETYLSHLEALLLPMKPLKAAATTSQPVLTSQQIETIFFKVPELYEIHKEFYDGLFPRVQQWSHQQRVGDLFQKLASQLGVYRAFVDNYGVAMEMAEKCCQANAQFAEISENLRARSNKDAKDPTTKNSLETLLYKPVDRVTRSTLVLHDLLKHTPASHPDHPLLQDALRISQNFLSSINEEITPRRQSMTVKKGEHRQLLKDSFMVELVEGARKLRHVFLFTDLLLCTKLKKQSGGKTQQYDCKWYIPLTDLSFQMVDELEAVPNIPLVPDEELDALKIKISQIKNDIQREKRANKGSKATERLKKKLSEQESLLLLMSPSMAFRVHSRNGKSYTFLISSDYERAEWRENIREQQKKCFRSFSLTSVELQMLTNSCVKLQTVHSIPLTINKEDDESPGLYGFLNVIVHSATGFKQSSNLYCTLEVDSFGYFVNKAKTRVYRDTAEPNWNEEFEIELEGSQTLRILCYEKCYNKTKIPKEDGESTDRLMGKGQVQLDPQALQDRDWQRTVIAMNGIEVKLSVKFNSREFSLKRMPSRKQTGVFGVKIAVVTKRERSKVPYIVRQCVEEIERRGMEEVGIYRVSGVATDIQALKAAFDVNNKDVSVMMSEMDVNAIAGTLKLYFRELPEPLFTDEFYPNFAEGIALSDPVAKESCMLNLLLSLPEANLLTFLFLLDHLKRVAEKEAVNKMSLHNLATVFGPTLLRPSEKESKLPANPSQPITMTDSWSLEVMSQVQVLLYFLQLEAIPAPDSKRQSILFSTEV

[11] = Permeability of compound by PAMPA; type: ADME; settings: read-out: permeability
K562 [12] = assay: Antiproliferative activity against human K562 cells over expressing eIF4E after 48 hrs by Cell-Titer-Glo luminescent cell viability assay; type: functional; settings: K562, 48 h; how it was run: as §1
[13] = Antiproliferative activity against human BV173 cells after 48 hrs by Cell-Titer-Glo luminescent cell viability assay; type: functional; settings: BV-173, 48 h; how it was run: as §1
[14] = Plasma protein binding in human; type: ADME, cell-free; settings: read-out: PPB (converted)
K562 [15] = assay: Antitumor activity against human K562 cells over expressing eIF4E xenografted in po dosed NOD-SCID mouse assessed as tumor growth inhibition administered qd through oral gavage for 14 days; type: functional, organism-based
How it was run: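 Female SCID mice, 7-10 weeks old, received 1 x 10^7 K562 eIF4E-overexpressing cells subcutaneously. At tumor volumes of 75-245 mm³ (w²×l/2) mice were randomized and gavaged once daily for 14 days at 10 mL/kg.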

[16] = Thermodynamic solubility in pH 7 pION buffer at 500 uM incubated for 18 hrs by UV-spectrophotometry; type: physicochemical; settings: read-out: Therm_solubility
[17] = molecular target: Platelet-derived growth factor receptor beta (Homo sapiens, UniProt P09619); assay: Inhibition of human recombinant PDGFRbeta expressed in sf21 cells at 1 uM using Poly(Glu:Tyr) as substrate in presence of [gamma32P]ATP

Structure (SMILES) | IC50 [1] | IC50 [2] | GI50 (K562 [3]) | IC50 [4] | IC50 [5] | IC50 [6] | solubility thermodynamic at 18 h, 500 µM [7] | IC50 [8] | inhibition [9] | Cmax [10] | IC50 (Bcr/Abl fusion protein) | Papp [11] | GI50 (K562 [12]) | GI50 [13] | fraction unbound [14] | TGI (K562 [15]) | solubility thermodynamic at 18 h, 500 µM [16] | inhibition [17]
CN1CCN(Cc2ccc(NC(=O)CNc3ccc(-c4ccc(NC(=O)C5CC5)nc4)cc3F)cc2C(F)(F)F)CC1 | 272 nM | 21 nM | 12 nM | 1 nM | 20 nM | 1510 nM | 183 µg/mL (≈ 313 µM) | 280 nM | > 99% | 1210 ng/mL | 10 nM | 30.6 ×10⁻⁶ cm/s | 12 nM | 1 nM | 0.0022 | Dose-dependent effect | 3.8 µg/mL (≈ 6.5 µM) | > 99%
CCN1CCN(Cc2ccc(NC(=O)CNc3ccc(-c4ccc(NC(=O)C5CC5)nc4)cc3)cc2C(F)(F)F)CC1 | 930 nM | 24 nM | 58 nM | 7 nM | 20 nM | 888 nM | 128 µg/mL (≈ 220 µM) | 180 nM | > 99% | 2490 ng/mL | 89 nM | 34.5 ×10⁻⁶ cm/s | 51 nM | 30 nM | 0.0008 | Dose-dependent effect | 0.1 µg/mL (≈ 0.172 µM) | > 99%
